Drawing on ChEMBL document CHEMBL3779898, “3,3'-OH curcumin causes apoptosis in HepG2 cells through ROS-mediated pathway” (Eur J Med Chem, 2016), this text covers IC50 and Activity for six compounds.

As a reminder, the IC50 is the concentration that gives 50% inhibition.

In assay [1] the test system is HepG2. Description: Cytotoxicity against human HepG2 cells assessed as reduction in cell viability after 48 hrs by MTT assay. In kind it is functional, cell-based. The settings on record: HepG2, 48 h. Put shortly:
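HepG2 seeded at 3×10^3/well, grown 24 h, then exposed to compounds for 48 h. MTT (0.5 mg/mL) added for 4 h, formazan dissolved in DMSO, absorbance read at 570 nm. IC50 = concentration giving 50% loss of viability; mean ± SD of three determinations.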
(In general: Tetrazolium dyes change colour on reduction, which living cells bring about.)

Assay [2] concerns HepG2. Description: Induction of apoptosis in human HepG2 cells assessed as late apoptotic cells at 5 mM after 24 hrs by Annexin V-FITC/propidium iodide staining based flow cytometry (reference value: 5.4%). It is filed as functional. Put shortly:
(§1)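 HepG2 plated at 5×10^5/well, grown 24 h, then treated 24 h; where indicated, 1 h pretreatment with 5 mM GSH or NAC. Cells stained with Annexin V-FITC/PI; 10,000 cells per sample analysed by flow cytometry into early apoptotic, late apoptotic and necrotic quadrants; triplicate.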

Assay [3] deals with HepG2. Description: Induction of apoptosis in human HepG2 cells assessed as necrotic cells at 5 mM after 24 hrs by Annexin V-FITC/propidium iodide staining based flow cytometry (reference value: 1.6%). It is filed as functional. Put shortly: as §1
Assay [4] relates to HepG2. Briefly: Induction of apoptosis in human HepG2 cells assessed as early apoptotic cells at 5 mM after 24 hrs by Annexin V-FITC/propidium iodide staining based flow cytometry (reference value: 2.8%). It is filed as functional. Put shortly:
as §1
Background: Flow cytometry measures light scatter and fluorescence of single cells or particles in a stream.

Regarding `COc1cccc(/C=C/C(=O)CC(=O)/C=C/c2cccc(OC)c2)c1`, the IC50 in the assay on HepG2 [1] stood at 83.4 µM. For `COc1ccc(/C=C/C(=O)CC(=O)/C=C/c2ccc(OC)cc2)cc1`, in the assay with HepG2 [1], the IC50 is over 200 µM. For `O=C(/C=C/c1ccccc1O)CC(=O)/C=C/c1ccccc1O`, the 50% inhibitory concentration (IC50) with HepG2 [1] came to 50 µM. Consider `COc1cc(/C=C/C(=O)CC(=O)/C=C/c2ccc(O)c(OC)c2)ccc1O` [CURCUMIN], for which, in the assay with HepG2 [1], the IC50 was 52.3 µM. In the case of `COc1ccccc1/C=C/C(=O)CC(=O)/C=C/c1ccccc1OC`, in the assay on HepG2 [1], the half-maximal inhibitory concentration (IC50) was 125 µM.

Turning to `CC(=O)N[C@@H](CS)C(=O)O` [ACETYLCYSTEINE], the results for the Activity with HepG2 [2], with HepG2 [3] and with HepG2 [4] were 6.6%, 1.9% and 2.6%, respectively.
